# A selection: hits, their analogues and other compounds. The true share with any hit is near 3.7%.
# NS3 helicase inh: blocks Hepatitis C virus NS3 helicase unwinding; NS3 helicase DNA unwinding, Cy5 molecular beacon fluorescence; inhibition, % at 10.9 µM; actives 0.56% (n = 290,000);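 active = inhibition above the mean of all tested compounds plus 3 SD, set per campaign, cut at about 35% in these data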;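 note: 0% = DMSO wells and 100% = thioflavine S control wells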
#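 Assay system: hepatitis C virus NS3 helicase domain fragment enzyme. Also added: annealed dual-labelled DNA beacon duplex, ATP-started. Timing: 1 h reaction at 25 °C, ATP-initiated. Technique: Cy5 fluorescence at 0 and 60 min, beacon hairpin quenching. Evaluation: % inhibition of unwinding. Replication: one well per compound.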
# rCAG RNA binder: binds r(CAG) RNA repeats; AID 651821; r(CAG) RNA repeat, TO-PRO-1 dye displacement fluorescence; actives 1.3% (n = 370,000); inhibition, % at 3 µM;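 active = inhibition above the plate cutoff, the mean of all test compounds on that plate plus 3 SD, cut at about 35% in these data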;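 note: 0% = DMSO alone and 100% = 100 µM mitoxantrone as full dye displacement; higher means more dye released from RNA so lower well fluorescence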
# core dimer inh: HCV core protein dimerization inhibition | TR-FRET GST/Flag-core106 dimerization, 1536-well | inhibition, % at 5 µM | actives 0.33% (n = 300,000) | AID 1899;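 active = inhibition above the mean of all tested compounds plus 3 SD, set per screening campaign, cut at about 45% in these data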
#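 Material: GST/Flag-tagged HCV core106 proteins. Incubation: 4 h, 22.5 °C incubation. Read-out basis: inhibition (%) from 671 over 617 nm ratio. Measured by: TR-FRET, excitation 340 nm, emission 617 and 671 nm.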
# TAAR1 ag: human TAAR1 agonism; Q96RJ0; activation, % at 3 µM; AID 624467; CHO RD-HGA16 TAAR1, Fluo-8 calcium fluorescence; vehicle wells 0%, saturating PEA agonist 100%; actives 0.99% (n = 360,000);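 active = activation above the mean activation of all test compounds in the run plus 3 SD, cut at about 38% in these data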
# Target sequence (Q96RJ0 whole entry, looked up): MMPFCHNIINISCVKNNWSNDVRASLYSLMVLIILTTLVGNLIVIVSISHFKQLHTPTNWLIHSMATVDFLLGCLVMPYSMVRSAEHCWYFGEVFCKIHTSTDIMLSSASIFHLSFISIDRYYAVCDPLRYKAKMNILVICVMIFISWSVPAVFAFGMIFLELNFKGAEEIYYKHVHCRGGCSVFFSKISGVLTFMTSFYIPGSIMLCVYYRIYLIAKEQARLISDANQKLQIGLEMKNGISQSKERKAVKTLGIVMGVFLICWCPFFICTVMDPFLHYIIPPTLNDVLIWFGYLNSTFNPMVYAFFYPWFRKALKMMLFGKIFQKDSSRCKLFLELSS
#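 test system = CHO RD-HGA16 cells carrying human TAAR1 plus Gα16 | schedule = 17-24 h seeding, 75 min 37 °C dye, 30 min RT | compound dosing = 3 µM single concentration | control set = DMSO and PEA EC100 | replicates = n 1 | signal = Fluo-8 fluorescence, 5 s baseline then 140 s kinetic read | measure = percent activation vs PEA EC100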
# TAAR1 antagonist: antagonists of human TAAR1; CHO RD-HGA16 TAAR1, Fluo-8 calcium fluorescence, antagonist; inhibition, % at 3 µM; actives 1.5% (n = 360,000); AID 624466;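 active = inhibition above a per-plate cutoff, the mean inhibition of test compounds on that plate plus 3 SD, cut at about 49% in these data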;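 note: 0% = DMSO plus EC80 beta-PEA response and 100% = DMSO alone without agonist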
#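 Assay system: RD-HGA16 CHO cells with stable hTAAR1 and Gα16 / Reagent: EC80 β-phenethylamine stimulus / Doses: 3 µM, single point / Timing: dye loading 75 min at 37 °C, then 30 min room temperature / Measured by: Fluo-8 intracellular calcium dye fluorescence, real-time kinetic reads / Controls: vehicle wells and EC80 agonist wells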
# TAAR1 ag conf: human TAAR1 agonism, confirmed. shares compounds with TAAR1 ag. CHO RD-HGA16 TAAR1, Fluo-8 calcium fluorescence; scaled: DMSO 0%, maximal phenethylamine 100%. activation, % at 3 µM. actives 82% (n = 2,400). AID 651783;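 active = activation above a cutoff set at the run's mean compound activation plus 3 SD, cut at about 39% in these data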
# Ga16 nonsel ag: nonselective agonist in parental cells, TAAR1 agonist counter-screen; shares compounds with TAAR1 ag; CHO-Ga16 parental, Fluo-8 calcium fluorescence; normalized to maximal ATP response, DMSO zero; activation, % at 3 µM; actives 50% (n = 2,400); AID 651787;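 active = activation above the run cutoff, the mean activation over all tested wells plus 3 SD, cut at about 12% in these data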;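 note: 0% = DMSO wells and 100% = maximal ATP response on the peak over basal ratio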
# TAAR1 desensitize: counter-screen for human TAAR1 agonists: agonists that desensitize TAAR1. shares compounds with TAAR1 ag. AID 651951. inhibition, % at 3 µM. CHO RD-HGA16 hTAAR1, Fluo-8 calcium, beta-PEA response inhibition. actives 46% (n = 2,400);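 active = inhibition above the run cutoff, the mean inhibition of all test compounds plus 3 SD, cut at about 49% in these data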;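 note: beta-PEA stimulus applied at its EC80; loss of beta-PEA calcium signal after compound pretreatment read as receptor desensitization; 0% = DMSO with beta-PEA at EC80 and 100% = DMSO alone without agonist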
# Ga16 antag count: nonselective Ga16 antagonist in TAAR1 agonist counter-screen; shares compounds with TAAR1 ag; CHO-Ga16 ATP-induced calcium, Fluo-8 fluorescence; inhibition, % at 3 µM; actives 39% (n = 2,400);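 active = inhibition above the plate's mean compound inhibition plus 3 SD, computed per plate, cut at about 22% in these data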;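 note: 0% = EC80 ATP with DMSO and 100% = DMSO wells without ATP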
# Active calls of the source: *; . = no result given.
SMILES,NS3 helicase inh,rCAG RNA binder,core dimer inh,TAAR1 ag,TAAR1 antagonist,TAAR1 ag conf,Ga16 nonsel ag,TAAR1 desensitize,Ga16 antag count
CCCCC(=O)Nc1cc([N+](=O)[O-])ccc1Cl,3.7,-1.4,-3.9,1.7,-15.1,.,.,.,.
c1ccc2c(C[C@@H]3CNCCN3CCCCC3CCCCC3)cccc2c1,.,17.3,.,19.8,-10.8,.,.,.,.
CC(C)(C)C1=NN(c2ccc([N+](=O)[O-])cc2)C(c2ccccc2)C1 (configuration not stated),-1.8,-1.0,5.3,61.9*,34.5,-0.4,0.4,6.0,9.5
Cc1cc(N2CCN(C(=O)Oc3ccc(C(F)(F)F)cc3)CC2)c2ccccc2n1,.,2.0,.,.,.,.,.,.,.
Cc1ccc(-c2cc(C(F)F)n3ncc(C(=O)Nc4c(C)nn(Cc5c(Cl)cccc5Cl)c4C)c3n2)cc1,-0.4,4.6,11.3,9.8,-40.9,.,.,.,.
O=S1(=O)c2c(cccc2N2CC[C@H](O)C2)OCCCN1C1CC1,.,5.3,.,.,.,.,.,.,.
CC(C)CNC(=O)c1ccccc1-c1ccccc1C(=O)O,9.9,0.8,-2.2,53.5*,3.0,7.0,5.1,-2.1,7.3
N=c1c2c(-c3ccccc3)c(-c3ccccc3)n(CCc3ccccc3)c2ncn1CCO,.,10.5,.,.,.,.,.,.,.
C/C=C(\C)C(=O)OC1c2c(ccc3ccc(=O)oc23)OC(C)(C)C1OC(C)=O (configuration not stated),-18.2,-8.4,7.4,50.8*,62.2*,45.5*,29.1*,79.1*,53.7*
O=C(O)C1CC=C(Cl)CC1C(=O)NCC1OCCc2ccccc21 (configuration not stated),-11.5,2.5,3.3,.,.,.,-0.4,.,1.9
O=C(Nc1nc(-c2ccc3ccccc3c2)cs1)c1ccc(N2C(=O)CCC2=O)cc1,-0.3,5.2,13.7,2.5,12.0,.,.,.,.
COc1cccc(C(=O)Nc2ccc(NC(=O)Cc3ccccc3)cc2)c1,4.2,1.9,-0.7,81.8*,42.4,102.5*,23.3*,67.3*,13.8
CC1CCCCN1C(=S)NCCc1ccccc1 (configuration not stated),3.5,-0.1,-3.4,46.6*,-11.7,25.2,-0.2,5.3,-2.6
O=[N+]([O-])c1[nH]cnc1/C=C/c1ccccc1,1.8,0.6,-1.3,.,.,.,3.4,.,13.4
COC(=O)c1ccc(NC(=S)NCCc2ccccc2)cc1,-1.9,7.0,1.7,73.1*,53.8*,81.9*,11.9*,77.4*,28.3*
COc1ccccc1NC(=O)C(=O)NCC(c1ccco1)N1CCc2ccccc2C1 (configuration not stated),.,11.7,3.2,83.4*,24.8,64.0*,1.2,7.5,4.2
N#C/C(=C/C=C/c1ccccc1)C(=O)Nc1ccccc1,8.2,3.5,4.8,73.7*,33.9,23.4,24.9*,11.1,25.6*
CCc1c(Cc2cccc(F)c2)ncn1CCc1ccccc1OC,.,-0.7,.,39.6*,-17.8,50.4*,4.5,14.8,12.8
CC1(c2ccc(OC(F)F)cc2)NC(=O)N(CC(=O)Nc2ccc(S(N)(=O)=O)cc2)C1=O (configuration not stated),2.3,15.9,-1.2,8.2,-4.2,.,.,.,.
O=C(NCCc1cccs1)c1ccc(CS(=O)Cc2cccc(Cl)c2)o1 (configuration not stated),.,2.9,.,63.2*,21.9,56.8*,0.6,38.6,5.2
COC(=O)[C@]12C[C@H](CC(=O)NCc3cccc(C(F)(F)F)c3)C(=O)N(CCC3=CCCCC3)C1=C[C@H](C(C)C)O[C@@H]2C1CC1,.,3.8,.,.,.,.,.,.,.
COC(=O)[C@@]12C[C@@H](CC(=O)NCCc3ccccc3OC)C(=O)N(Cc3ccc4c(c3)OCO4)C1=CCC(C)(C)C2,.,4.9,.,60.9*,51.0*,100.3*,0.1,58.5*,-1.1
CSCCCNC(=O)Cn1nc(Cc2ccncc2)c2ccccc2c1=O,.,3.5,.,.,.,.,.,.,.
CCCc1c(Cc2cccc(F)c2)ncn1CCc1ccccc1OC,.,0.6,.,50.4*,35.2,78.5*,13.5*,61.1*,20.0
COc1ccc(N2Cc3ccccc3C2=O)cc1,13.6,-0.2,-15.5,-0.8,-18.9,.,.,.,.
SMILES,NS3 helicase inh,rCAG RNA binder,core dimer inh,TAAR1 ag,TAAR1 antagonist,TAAR1 ag conf,Ga16 nonsel ag,TAAR1 desensitize,Ga16 antag count
O=C(NCCc1ccc(Cl)cc1)C(=O)c1c[nH]c2ccccc12,-1.8,0.1,-3.2,12.0,47.3,.,.,.,.
COC(=O)C1=C(C)N(Cc2ccc(C(F)(F)F)cc2)C(=NCc2ccc3c(c2)OCO3)NC1c1ccccc1 (configuration not stated),.,12.5,.,32.0,34.6,.,.,.,.
O=C(NCCc1ccccc1)C1CCN(C(=O)c2ccc([N+](=O)[O-])cc2)CC1,-6.2,-0.1,-4.7,.,.,.,4.9,.,0.2
Cc1cc(C)nc(SCc2nnc(SCC(=O)Nc3nc(-c4ccccc4)cs3)n2C)n1,-1.6,-1.9,17.6,25.3,3.8,.,.,.,.
Cc1ccc(S(=O)(=O)NC(=O)NCCc2ccccc2)cc1,8.2,-1.4,-2.5,71.4*,18.0,81.0*,-0.2,36.6,13.3
CC1(c2ccc(OC(F)F)cc2)NC(=O)N(CC(=O)Nc2ccc(Cl)cc2F)C1=O (configuration not stated),-8.6,0.4,-3.5,95.6*,55.0*,91.0*,46.8*,53.4*,43.2*
COc1ccc(C(=O)NC(=S)NNC(=O)[C@H]2C[C@@H]2c2ccccc2)cc1OC,0.8,15.0,8.4,120.6*,49.4*,90.3*,70.4*,70.1*,43.3*
S=c1[nH]nc(-c2ccncc2)n1/N=C/c1cn(-c2ccccc2)nc1-c1ccccc1,14.8,11.2,8.5,81.8*,12.0,76.4*,16.8*,60.9*,13.9
CC1(c2ccc(OC(F)F)cc2)NC(=O)N(CC(=O)Nc2ccc(F)cc2)C1=O (configuration not stated),-14.0,-0.4,-1.2,77.5*,33.4,106.7*,46.6*,78.5*,46.0*
